From ChEMBL document CHEMBL4765352, “Discovery of AdipoRon analogues as novel AMPK activators without inhibiting mitochondrial complex I” (Eur J Med Chem, 2020)
Calls of active or inactive are those of the source. No cut-off for these calls is given here.

Columns and labels:
[1] = tested on: C2C12; assay: Cytotoxicity against mouse C2C12 cells assessed as reduction in cell viability at 5 to 20 uM incubated for 24 to 72 hrs by MTT assay; assay type: cell-based; conditions: c2c12, 20 µM, dose lower 5 µM, time lower 24 hrs, dose upper 20 µM, time upper 72 hrs
How it was run: (§1)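 MTT viability assay in C2C12, HepG2 and A549 cells. Exposure was 24 h or 72 h for C2C12 and 72 h for HepG2 and A549. Three replicates per group, compared with the 0 μM group by Student's t test.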

[2] = tested on: HepG2; assay: Activation of AMPK in human HepG2 cells assessed as increase in AMPK phosphorylation at 1 to 20 uM measured after 2 to 12 hrs by Western blotting analysis; assay type: cell-based; conditions: filed as activator, dose 1-20 µM, time 2-12 hrs
How it was run: (§2)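 HepG2 and HuH-7 cells in medium with 10% FBS and penicillin/streptomycin at 37 °C, 5% CO₂. Treated with a range of concentrations for 2 h, or with 10 μM over a time course. Cells lysed in RIPA buffer with protease/phosphatase inhibitors; ~30 µg protein per lane blotted for p-AMPK, AMPK, p-ACC, ACC, with GAPDH or β-actin as loading control. Detected by ECL.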

[3] = Induction of glucose consumption in mouse C2C12 cells at 10 uM measured after 12 hrs by glucose oxidase method (reference value: 100 %); assay type: functional
How it was run: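 Differentiated C2C12 myotubes were switched to DMEM containing 2.75 g/L glucose and treated for 12 h at 37 °C, with cell-free blank wells as reference. Glucose left in the medium was measured by the GOD-POD method at 570 nm. Consumption was derived by subtraction and expressed as percentage of the DMSO group.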

[4] = Induction of cardiac hypertrophy in db/db mouse assessed as increase in cardiac glycogen accumulation at 100 mg/kg, ig administered for 10 weeks; assay type: organism-based; conditions: in vivo, po, 1680 h
[5] = Toxicity in db/db mouse assessed as effect on body weight at 100 mg/kg, ig administered for 10 weeks; assay type: organism-based; conditions: in vivo, po, 1680 h
How it was run: (§3)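 db/db mice, 5 weeks old, grouped by matching baseline blood glucose and body weight. Dosed intragastrically once daily at 100 mg/kg in 0.5% methylcellulose; vehicle-treated db/db and db/m mice served as controls. Body weight and fasting blood glucose measured weekly. Serum ALT and AST measured after 10 weeks. Data given as mean ± SEM.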

[6] = tested on: HepG2; assay: Activation of AMPK in human HepG2 cells assessed as increase in ACC phosphorylation at 1 to 20 uM measured after 2 to 12 hrs by Western blotting analysis; assay type: cell-based; conditions: filed as activator, dose 1-20 µM, time 2-12 hrs; how it was run: as §2
[7] = tested on: C2C12; assay: Activation of AMPK in mouse C2C12 cells with SiRNA-induced LKB1 knock down assessed as increase in ACC phosphorylation; assay type: cell-based
[8] = organism: Homo sapiens; assay: Activation of AMPK alpha2/beta2/gamma1 (unknown origin)
[9] = tested on: Mus musculus; assay: Antihyperglycemic activity in db/db mouse assessed as improved insulin resistant at 100 mg/kg, ig administered once daily for 9 weeks by ITT; assay type: functional, organism-based
How it was run: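 db/db mice dosed from 5 weeks of age with 100 mg/kg/day in 0.5% methylcellulose vehicle, for 9 weeks. After a 6 h fast, insulin was injected i.p. at 1.5 mU/g body weight and tail-vein blood glucose followed. Data given as mean ± SEM and compared by two-way ANOVA.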

[10] = tested on: Mus musculus; assay: Hypoglycemic activity in 6 hrs fasted normal lean C57BL/6 mouse assessed as reduction in blood glucose level at 100 mg/kg, ig pretreated for 2 hrs followed by glucose challenge and measured up to 90 mins post glucose challenge starting from 120 mins prior to […] by IPGTT; assay type: functional, organism-based; conditions: time 210.0 min
How it was run: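 C57BL/6 mice (male, 8-10 weeks, n=6 per group) fasted 6 h, then given compound or vehicle intragastrically. Two hours later, 20% glucose was injected i.p. at 2 g/kg. Tail-vein glucose read by glucometer at -120, 0, 20, 40, 60 and 90 min, and net AUC calculated. Doses were 25, 50 and 100 mg/kg.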

[11] = Metabolic stability in human liver microsomes assessed as intrinsic clearance preincubated for 5 mins followed by NADPH addition and measured up to 45 mins by LC/MS analysis; assay type: ADME, Microsome; conditions: time 50 min, read-out: CLH
How it was run: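 Compound and liver microsomes in preheated potassium phosphate buffer, held at 37 °C for 5 min. Reaction started with NADPH and stopped at 0, 5, 15, 30 and 45 min with acetonitrile containing tolbutamide internal standard. Samples centrifuged at 6000 rpm for 15 min, supernatant analysed by LC/MS. Ketanserin run as assay control. Performed by a contract lab.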

[12] = tested on: H9c2; assay: Activation of AMPK in rat H9C2 cells assessed as increase in phosphorylation of ACC at 1 to 20 uM incubated for 1 to 24 hrs by Western blot analysis; assay type: cell-based; conditions: dose 1-20 µM, time 1-24 hrs
How it was run: (§4)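 Rat cardiac H9C2 cells treated with a concentration range for 2 h or 4 h, or with 10 μM over a time course. Lysates blotted for phosphorylated and total AMPK and ACC, detected by ECL.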

[13] = tested on: BEAS-2B; assay: Activation of AMPK in human BEAS-2B cells harboring wild type LKB1; assay type: cell-based; conditions: filed as activator
[14] = tested on: HepG2; assay: Cytotoxicity against human HepG2 cells assessed as reduction in cell viability at 10 to 20 uM incubated for 72 hrs by MTT assay; assay type: cell-based; conditions: hepg2, 72 h, dose 10-20 µM; how it was run: as §1
[15] = Inhibition of mitochondrial complex 1 in human HepG2 cells assessed as increase in ADP/ATP ratio at 10 uM; assay type: cell-based; conditions: hepg2, 10 µM
How it was run: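 HepG2 cells treated with 10 μM or 0.5 μM compound, or DMSO. Cellular ADP:ATP and AMP:ATP ratios were measured. Three replicates, given as mean ± SD and compared by Student's t test.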

[16] = tested on: A549; assay: Activation of AMPK in human A549 cells harboring mutant LKB1; assay type: cell-based
[17] = Metabolic stability in ICR/CD-1 mouse liver microsomes assessed as half life preincubated for 5 mins followed by NADPH addition and measured up to 45 mins by LC/MS analysis; assay type: ADME, Microsome; conditions: time 50 min
How it was run: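 Compound was preincubated with mouse (ICR/CD-1) or human liver microsomes in potassium phosphate buffer at 37 °C for 5 min, then NADPH was added to start the reaction. Samples were quenched with acetonitrile containing tolbutamide internal standard at 0, 5, 15, 30 and 45 min. Parent compound measured by LC/MS; ketanserin served as control.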

[18] = Toxicity in db/db mouse assessed as effect on serum ALT level at 100 mg/kg, ig administered for 10 weeks; assay type: organism-based; conditions: in vivo, po, 1680 h; how it was run: as §3
[19] = tested on: H9c2; assay: Activation of AMPK in rat H9C2 cells assessed as increase in phosphorylation of AMPK at 1 to 20 uM incubated for 1 to 24 hrs by Western blot analysis; assay type: cell-based; conditions: dose 1-20 µM, time 1-24 hrs; how it was run: as §4
[20] = Induction of cardiac hypertrophy in normal lean C57BL/6 mouse at 100 mg/kg, ig administered for 4 weeks; assay type: organism-based; conditions: in vivo, po, 672 h
How it was run: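 Male C57BL/6 mice, 9 weeks old, dosed intragastrically daily for 4 weeks. After saline perfusion, organ weights and tibia length were recorded. Heart pieces were fixed in 4% paraformaldehyde, embedded in paraffin and stained with periodic acid-Schiff to show glycogen.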

[21] = organism: Mus musculus; assay: Improvement in lipid homeostasis in db/db mouse assessed as effect on serum total cholesterol level; assay type: functional, organism-based

CC(C)(Oc1ccc(Cl)cc1)C(=O)Nc1ccc(OCc2ccc(C#N)cc2)cc1
Activity [1]: Non-Toxic
Activity [2]: Active
Activity [3]: 151.8%
Activity [4]: Non-Toxic
Activity [5]: Non-Toxic
Activity [6]: Active
Activity [7]: inactive
Activity [8]: inactive
Activity [9]: Active
Activity [10]: Active
CLint scaled [11]: 18 mL/min/kg
Activity [12]: inactive
Activity [13]: Active
Activity [14]: Toxic
inhibition (INH) [15]: Not Active
Activity [16]: inactive
half-life [17]: 36 min
Activity [18]: Non-Toxic
Activity [19]: inactive
Activity [20]: Non-Toxic
Activity [21]: inactive
